Compound activity as filed in PubChem.
FLuc stim CS = FLuc activators, initial screening, artefact control for FLuc-dependent activation tests, biochemical, ATPlite luminescence; Luciferin 4-monooxygenase (Photinus pyralis), P08659; ATPlite luciferase biochemical, 10 min; 0 = ATP-free wells, 1 = DMSO control; activation factor at 10 µM; 200,000 tested, under 10 active; AID 1027, 2008;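 active means luciferase activation factor, scaled between plate controls, of at least 2 with compound at 10 µM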
Target sequence (P08659 whole entry, looked up): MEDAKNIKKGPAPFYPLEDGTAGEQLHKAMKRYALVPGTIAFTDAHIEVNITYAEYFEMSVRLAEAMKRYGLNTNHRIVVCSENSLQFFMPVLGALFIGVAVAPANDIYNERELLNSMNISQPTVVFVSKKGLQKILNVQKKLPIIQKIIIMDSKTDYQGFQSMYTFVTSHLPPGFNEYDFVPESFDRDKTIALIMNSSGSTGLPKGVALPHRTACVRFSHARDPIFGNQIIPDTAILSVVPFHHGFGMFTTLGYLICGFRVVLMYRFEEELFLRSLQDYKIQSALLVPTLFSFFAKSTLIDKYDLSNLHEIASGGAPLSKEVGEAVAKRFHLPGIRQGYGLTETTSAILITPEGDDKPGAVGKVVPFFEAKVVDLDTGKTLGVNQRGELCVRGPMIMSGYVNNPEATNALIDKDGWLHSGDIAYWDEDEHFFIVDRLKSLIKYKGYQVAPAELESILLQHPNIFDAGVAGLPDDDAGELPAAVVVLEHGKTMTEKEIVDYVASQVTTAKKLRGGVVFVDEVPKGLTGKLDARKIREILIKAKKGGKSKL
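Assay system: Luciferase/luciferin detection reagent, cell-free biochemical luciferase assay / Read-out: luciferase activation / Benchmarks: No-ATP low control, compound-free enzyme-plus-ATP high control / Medium: PBS buffer for ATP / Detection: luminescence measurement of luciferase light output / Schedule: 10 min at ambient temperature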
FLuc inh counter = firefly luciferase enzyme inhibitors, primary screen, artefact control for luciferase-based inhibitor screens, biochemical, luminescence, ATPLite. 10 min. inhibition, % at 10 µM. 1.5% of 200,000 active. Luciferin 4-monooxygenase (Photinus pyralis), P08659;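 active means inhibition above about 50% when tested at 10 µM, limit read from the data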
NF-kB neuron act = activators of NF-kB expression in neurons, primary screen, cell-based, HTS. human neuronal cells, NF-kB reporter expression; hits give high values. fold change at 12.5 µM. 1.6% of 190,000 active. AID 1239, 2008; in the data active means fold change above about 3.3
PPC-1+TRAIL kill = compounds killing PPC-1 cancer cells with TRAIL present, primary screen, TRAIL potentiator project, ATPLite luminescence, uHTS. PPC-1 cells + TRAIL, ATPLite viability luminescence. cell killing (% activity), % at 4 µM or 5 µM. 0.41% of 220,000 active. AID 1443, 2008;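 active means cell killing above 50% in the first pass at 4 µM, then a duplicate retest at 5 µM averaging 50% or more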;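 further: plate controls were cells with TRAIL plus DMSO for no effect and medium-only wells lacking cells for full effect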
APP 5'UTR act = activators of APP 5'UTR luciferase reporter, primary screen, SH-SY5Y cells; SH-SY5Y APP 5'UTR luciferase reporter, luminescence; zero percent = DMSO vehicle wells; AID 1276, 2008; 1% of 190,000 active; activation, % at 2 µM;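 active means activation above a set limit, based on mean plus 3 SD of controls, cut at about 140% in these data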
C8 TRAIL sens = viability loss with TRAIL in NB7+C8 cells, primary screen, TRAIL sensitizer project, cell-based, ATPlite luminescence. inhibition (viability loss, TRAIL sensitization), % at 10 µM. 1% of 360,000 active. AID 624354, 2012;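 active means compounds causing at least 50% loss of cell viability in the single-dose screen, relative to plate controls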
An asterisk follows results filed as active; . = no result shown. An excerpt weighted towards active compounds, which were near 2.2% of everything screened.

SMILES	FLuc stim CS	FLuc inh counter	NF-kB neuron act	PPC-1+TRAIL kill	APP 5'UTR act	C8 TRAIL sens
CCCNC(=O)N(C)C[C@@H]1Oc2cc(Br)ccc2S(=O)(=O)N([C@@H](C)CO)C[C@H]1C	.	.	.	.	.	-21
Oc1ccc(Nc2nc(-c3ccc4ccccc4c3)cs2)cc1	0.8	22	2.8	28	-2	19
Cc1cc(=O)[nH]c(N/N=C/c2c(C)nn(-c3ccccc3)c2C)n1	1	-4	0.86	20	-3	-7
Cc1ccccc1-c1nnc(SCC#N)o1	1	-4	1.2	14	2	-7
CCCCOc1ccc(NC(=S)Nc2cc(C)nc(SCCCC)n2)cc1	1	-5	1.2	24	4	5
Fc1ccc(-c2cn3ccccc3n2)cc1	.	.	.	.	.	28
Cc1cc(C)c2nc(-c3ccncc3)cc(C(=O)N3CCN(Cc4ccccc4Cl)CC3)c2c1	.	.	.	.	.	25
CNC(=S)N1N=C(c2ccc(C)cc2)CC1c1ccc(Cl)cc1 (stereo unspecified)	1.1	-5	4.5*	22	0	-2
COc1ccccc1C(=O)NNC(=O)c1cccc(O)c1	.	.	.	.	.	50*
CCn1cnc2sc(-c3ccccc3)cc2c1=O	0.7	28	5.4*	36	182*	9
Cn1c(/C=N/Nc2nc3ccccc3[nH]2)nc2ccccc21	0.2	83*	1.2	48	35	38
Cc1ccn2c(C(=O)c3ccc(Cl)cc3)cnc2c1	0.5	52*	2	5	165*	31
O=C(c1ccc(F)c(F)c1)N1CCC2(CC1)NCCc1[nH]cnc12	.	.	.	.	.	7
N#Cc1c(/N=C/c2ccco2)sc2c1CCC2	0.5	50*	1.1	7	4	-3
O=C(/C=C/c1ccco1)Nc1ccc(C(=O)N2CCOCC2)cc1	1	4	1.3	21	-19	1
N=c1oc2cc(O)ccc2cc1C(=O)Nc1nc2ccccc2s1	0.3	75*	1.6	-9	178*	-2
Cn1c2ccccc2c(=O)c2ccc(C#CC3(O)CCCCC3)cc21	.	.	.	.	.	86*
O=[N+]([O-])c1ccc2oc(-c3ccccc3)nc2c1	0.8	18	4.2*	-2	112	4
COc1ccccc1C(=O)COC(=O)c1cc(=O)[nH]c2ccccc12	.	.	.	.	.	4
O=C(N/N=C/C(Br)=C/c1ccccc1)c1n[nH]c2c1CCC2	0.5	47	8*	11	.	-6
c1ccc(CSc2nnc(-c3cccs3)o2)cc1	0.9	12	4.6*	1	106	8
Cc1ccc(C(=O)N/N=C/c2ccoc2)cc1C	.	.	.	.	.	-8
O=C(O)/C=C/C(=O)Nc1ccc(OCc2ccccc2)cc1	.	.	.	-7	.	14
CCN1CCCC1CNC(=O)c1ccc2c(c1)NC(=O)/C(=C\c1ccc(C)cc1)S2 (stereo unspecified)	.	.	.	.	.	79*
Cc1cc([N+](=O)[O-])nn1CCCC(=O)NCc1ccc(F)cc1	1.1	-7	1.2	19	-3	-6
SMILES	FLuc stim CS	FLuc inh counter	NF-kB neuron act	PPC-1+TRAIL kill	APP 5'UTR act	C8 TRAIL sens
Nc1ccc(-c2nc3cc(N)ccc3o2)cc1	.	.	.	.	.	48
Cc1ccc(-c2nn(-c3ccccc3)cc2C(N)=O)o1	1	0	0.92	10	17	-2
CCc1ccc(-c2cc3c(=O)n(CC(=O)NCCCN4CCC(Cc5ccccc5)CC4)nc(C)n3n2)cc1	.	.	.	.	.	91*
Cc1ccccc1-c1nnc(-c2ccc(Br)cc2)o1	0.9	15	3	15	69	7
NS(=O)(=O)c1cccc(NC(=O)c2cc(=O)c3ccccc3o2)c1	.	.	.	.	.	8
c1ccc(-c2ccc(-c3nc(-c4ccncc4)no3)cc2)cc1	0.8	21	6.8*	-11	177*	12
COc1ccc(S(=O)(=O)N2CCc3cc(OC)c(OC)cc3C2)cc1	.	.	.	-18	.	-4
O=C(Nc1ccccc1)Nc1ccc2ncoc2c1	0.8	22	1.8	27	65	-12
C[C@H](CO)N1C[C@H](C)[C@@H](CN(C)C(=O)Nc2ccc(C(F)(F)F)cc2)Oc2ccc(NC(=O)Cn3cnnn3)cc2C1=O	.	.	.	.	.	-2
CCOc1ccc(OCC(=O)Nc2cccc(S(=O)(=O)NC3=NCCC3)c2)cc1	.	.	.	.	.	63*
COc1cc2c3nnc(-c4ccc(F)cc4)c-3cn(Cc3ccccc3)c2cc1OC	1.1	-6	1	28	16	67*
COc1ccc(CC(N)c2csc(NC(=O)Nc3cccc(C(F)(F)F)c3)n2)cc1 (stereo unspecified)	.	.	.	.	.	70*
CCC(=O)Nc1ccc2c(c1)C(=O)c1ccccc1C2=O	0.8	23	4.2*	16	104	25
COc1ccc(C(=O)c2cc([N+](=O)[O-])ccc2N2CCOCC2)cc1	1.1	-6	3.4*	35	-93	-37
O=C(/C=C\c1ccccc1)Nc1nccs1	0.5	53*	6.5*	37	168*	31
CN(Cc1ccccc1)c1ncnc2c1cnn2-c1ccccc1	0.8	24	4.7*	13	124	28
CC(=O)c1c(C(C)=O)c(C)n(-c2cccc3cccnc23)c1C	1	-1	1	-7	13	0
COc1ccc(C)cc1NC(=O)NCc1ccccc1F	0.3	68*	1.4	30	15	33
Cc1ccc(C(=O)N2CCNC(=O)C2CC(=O)Nc2ccccc2)cc1 (stereo unspecified)	.	.	.	.	.	-2
COc1ccc(N2CCN(C(=O)c3cccnc3)CC2)c([N+](=O)[O-])c1	1	-4	.	17	-3	13
COc1ccc(C2NC(=O)c3sc4nc(C)c(C(C)=O)c(-c5ccc(Cl)cc5)c4c3N2)cc1 (stereo unspecified)	1	-4	1.2	10	12	-6
Nc1ccc(Nc2nc(-c3cccs3)cs2)cc1	0.1	90*	1.7	.	311*	-2
CC(C)C(=O)Nc1ccc2nn(-c3ccccc3)nc2c1	0.3	69*	1.1	45	234*	54*
O=C(Nc1cccc([N+](=O)[O-])c1)c1ccncc1	1	-5	0.94	23	15	-3
O=[N+]([O-])c1ccc(CSc2nc3ccccc3[nH]2)cc1	0.4	65*	2.3	15	81	20
O=C(O)c1cccc(-c2ccc(/C=N/n3cnc4sc5c(c4c3=O)CCCC5)o2)c1	.	.	.	7	.	.
COC1CCN(C(=O)C2CCC(=O)N(CCc3cccc(F)c3)C2)CC1 (stereo unspecified)	.	.	.	.	.	-8
Cc1ccc(Nc2nc(C3CC3)cs2)cc1	0.3	69*	8.8*	22	239*	.
C/C(=N\NC(=O)c1ccn(C)n1)c1cccc(NC(=O)c2ccc(C)s2)c1	0.3	73*	1	46	13	58*
